Counter-ions that a name gives are not always drawn. Active and inactive are the calls of the source. The calls are words filed in the database; no cut-off is given here.
Legend:
Plasmodium falciparum [1] = assay: Antimalarial activity against mid-ring stage of Plasmodium falciparum Fab9 infected in human O-positive erythrocytes after 72 hrs by SYBR Green I dye-based fluorescence assay; assay type: functional, organism-based; details: Fab9, 72 h
How it was run: (§1)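 Sorbitol-synchronised (>80% ring) […] cultures were used at the mid-ring stage (6-10 h post-invasion), at 1% parasitemia and 2% hematocrit, with serial compound dilutions (Dd2 top concentration 10 µM). Incubation was 72 h at 37 °C under 5% CO₂/5% O₂/90% N₂. Cells were then lysed with saponin/Triton X-100 buffer containing 5X SYBR Green I, kept 2 h in the dark, and read at ex 485/em 535 nm.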

Plasmodium berghei = assay: In vivo antimalarial activity against Plasmodium berghei ANKA infected in BALB/c mouse assessed as reduction in parasitemia at 20 mg/kg, po administered daily for 4 days by Giemsa staining-based method; assay type: functional, organism-based
How it was run: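 BALB/c mice were infected with P. berghei ANKA. Starting 24 h later, they received 20 mg/kg test compound or control orally once daily for 4 days. Parasitemia was counted on Giemsa-stained blood smears every day over 10 days.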

Plasmodium falciparum [2] = assay: Antimalarial activity against mid-ring stage of multidrug-sensitive Plasmodium falciparum 3D7 infected in human O-positive erythrocytes after 72 hrs by SYBR Green I dye-based fluorescence assay; assay type: functional, organism-based; details: 3D7, 72 h
How it was run: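 Cultures were synchronised with 5% sorbitol to over 80% rings, and parasites at mid-ring stage (6–10 h post-invasion) were used at 1% parasitemia and 2% hematocrit. […] Growth ran 72 h at 37 °C under 5% CO₂, 5% O₂, 90% N₂. Cells were lysed in saponin/Triton X-100 buffer with 5X SYBR Green I, kept 2 h in the dark, and fluorescence was read at 485/535 nm.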

Plasmodium falciparum [3] = assay: Antimalarial activity against mid-ring stage of Plasmodium falciparum GB4 infected in human O-positive erythrocytes after 72 hrs by SYBR Green I dye-based fluorescence assay; assay type: functional, organism-based; details: GB4, 72 h; how it was run: as §1
[4] = molecular target: Bifunctional dihydrofolate reductase-thymidylate synthase (Plasmodium falciparum K1) (UniProt P13922); assay: Inhibition of Plasmodium falciparum DHFR at 10 uM using DHF as substrate preincubated for 15 mins followed DHF addition measured after 15 mins by spectrophotometric method
Sequence of Bifunctional dihydrofolate reductase-thymidylate synthase (Plasmodium falciparum K1) (P13922 whole entry, looked up): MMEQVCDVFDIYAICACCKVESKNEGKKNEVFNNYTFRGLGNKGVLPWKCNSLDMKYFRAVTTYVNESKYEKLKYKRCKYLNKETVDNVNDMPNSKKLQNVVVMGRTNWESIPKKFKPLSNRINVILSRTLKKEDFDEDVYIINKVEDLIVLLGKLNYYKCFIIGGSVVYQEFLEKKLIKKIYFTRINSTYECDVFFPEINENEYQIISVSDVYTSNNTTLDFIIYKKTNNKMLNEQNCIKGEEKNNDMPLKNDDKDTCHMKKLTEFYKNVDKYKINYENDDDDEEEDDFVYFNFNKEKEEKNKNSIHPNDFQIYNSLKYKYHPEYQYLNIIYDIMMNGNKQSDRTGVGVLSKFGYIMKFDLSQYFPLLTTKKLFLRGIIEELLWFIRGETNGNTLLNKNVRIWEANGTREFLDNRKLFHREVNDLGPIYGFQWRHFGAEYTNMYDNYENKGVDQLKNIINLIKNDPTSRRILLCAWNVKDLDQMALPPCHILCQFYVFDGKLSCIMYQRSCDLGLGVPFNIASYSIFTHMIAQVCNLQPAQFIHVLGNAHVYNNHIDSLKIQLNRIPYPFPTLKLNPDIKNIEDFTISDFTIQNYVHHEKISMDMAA
How it was run: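 Purified P. falciparum DHFR was preincubated 15 min on ice with compound in 100 uM NADPH, 50 mM TES pH 7.0, 1 mM EDTA, 75 mM 2-mercaptoethanol and 1 mg/mL BSA. DHF was then added to start the reaction. NADPH oxidation was followed at 340 nm, and percent inhibition was taken at 10 µM.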

[5] = molecular target: T1, Falcipain 2 (Plasmodium falciparum) (UniProt Q9N6S8); assay: Inhibition of Plasmodium falciparum FP2 at 10 uM using Z-Leu-Arg-AMC as substrate preincubated for 30 min followed by substrate addition measured after 30 mins by spectrofluorimetric method
T1 sequence (whole entry): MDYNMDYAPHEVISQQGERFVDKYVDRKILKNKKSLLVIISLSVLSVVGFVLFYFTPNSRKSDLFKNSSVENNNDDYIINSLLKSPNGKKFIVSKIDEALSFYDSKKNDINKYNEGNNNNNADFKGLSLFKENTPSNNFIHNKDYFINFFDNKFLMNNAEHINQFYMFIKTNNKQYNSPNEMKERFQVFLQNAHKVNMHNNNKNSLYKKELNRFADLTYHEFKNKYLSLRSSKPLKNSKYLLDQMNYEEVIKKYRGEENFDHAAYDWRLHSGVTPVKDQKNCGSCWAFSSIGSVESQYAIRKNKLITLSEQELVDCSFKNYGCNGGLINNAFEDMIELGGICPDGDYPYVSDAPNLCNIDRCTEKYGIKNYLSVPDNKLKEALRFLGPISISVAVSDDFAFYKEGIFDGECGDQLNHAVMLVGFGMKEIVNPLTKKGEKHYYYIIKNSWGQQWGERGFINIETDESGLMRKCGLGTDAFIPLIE
How it was run: (§2)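 FP-2 (30 nM) was preincubated 30 min at room temperature with compound in 100 mM sodium acetate, 10 mM DTT, pH 5.5, with DMSO at most 1%. The fluorescence increase was then monitored for 30 min at room temperature. Percent inhibition was screened at 10 µM. IC50 values were fitted from percent inhibition versus concentration, using three independent experiments.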

[6] = molecular target: T2, Bifunctional dihydrofolate reductase-thymidylate synthase (Plasmodium falciparum K1, UniProt P13922); assay: Inhibition of Plasmodium falciparum DHFR using DHF as substrate preincubated for 15 mins followed DHF addition measured after 15 mins by spectrophotometric method
T2 sequence (P13922 whole entry): as the sequence (P13922 whole entry, looked up) above
How it was run: (§3)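 Purified PfDHFR was preincubated with graded compound concentrations for 15 min on ice in 100 uM NADPH, 50 mM TES pH 7.0, 1 mM EDTA, 75 mM 2-mercaptoethanol and 1 mg/mL BSA. DHF was then added to start the reaction, and NADPH oxidation was followed at 340 nm. IC50 came from percent-inhibition versus concentration plots, three independent experiments.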

Falcipain 2 [7] = molecular target: T3, Falcipain 2 (Plasmodium falciparum, UniProt Q9N6S8); assay: Inhibition of Plasmodium falciparum FP2 using Z-Leu-Arg-AMC as substrate preincubated for 30 min followed by substrate addition measured after 30 mins by spectrofluorimetric method; how it was run: as §2
T3 sequence (Q9N6S8 whole entry): T1 sequence (whole entry)

Plasmodium falciparum [8] = assay: Antimalarial activity against mid-ring stage of chloroquine-resistant Plasmodium falciparum Dd2 infected in human O-positive erythrocytes after 72 hrs by SYBR Green I dye-based fluorescence assay; assay type: functional, organism-based; details: Dd2, 72 h; how it was run: as §1
[9] = molecular target: T2, Bifunctional dihydrofolate reductase-thymidylate synthase; assay: Inhibition of Plasmodium falciparum DHFR; how it was run: as §3
Falcipain 2 [10] = molecular target: T3, Falcipain 2; assay: Inhibition of Plasmodium falciparum FP2; how it was run: as §2
Plasmodium falciparum [11] = assay: Antimalarial activity against mid-ring stage of multidrug-sensitive Plasmodium falciparum 3D7 infected in human O-positive erythrocytes at 20 uM after 72 hrs by SYBR Green I dye-based fluorescence assay; assay type: functional
Plasmodium falciparum [12] = assay: Antimalarial activity against mid-ring stage of chloroquine-resistant Plasmodium falciparum Dd2 infected in human O-positive erythrocytes at 20 uM after 72 hrs by SYBR Green I dye-based fluorescence assay; assay type: functional

SMILES | inhibition [4] | inhibition [5] | IC50 [6] | IC50 (Falcipain 2 [7]) | also measured
C[C@@H]1CC[C@H]2[C@@H](C)C(=O)O[C@@H]3O[C@@]4(C)CC[C@@H]1[C@]32OO4 [ARTEMISININ] |  |  |  |  | IC50 (Plasmodium falciparum [1]): 5.2 nM; Activity (Plasmodium berghei): Active; IC50 (Plasmodium falciparum [2]): 4.1 nM; IC50 (Plasmodium falciparum [3]): 2.2 nM
COc1cc(OC)cc(C(=O)NCCc2ccc(CNc3ccc4nc(N)nc(N)c4c3)cc2)c1 | 100% | 41.1% | 32.1 nM |  | 
Nc1nc(N)c2cc(NCc3ccc(CCNC(=O)c4ccc([N+](=O)[O-])cc4)cc3)ccc2n1 | 94.7% | 67% | 55.6 nM | 10000 nM | IC50 (Plasmodium falciparum [2]): 105 nM
COc1cccc(C(=O)NCCc2ccc(CNc3ccc4nc(N)nc(N)c4c3)cc2)c1 | 96.8% | 52.6% | 39.6 nM | 6200 nM | Activity (Plasmodium berghei): Active; IC50 (Plasmodium falciparum [2]): 60.5 nM; IC50 (Plasmodium falciparum [8]): 2200 nM
Cc1nc(N)nc(N)c1OCCCOc1cc(Cl)c(Cl)cc1Cl |  |  |  |  | IC50 [9]: 229 nM
CCc1nc(N)nc(N)c1-c1ccc(Cl)cc1 [PYRIMETHAMINE] |  |  |  |  | Activity (Plasmodium berghei): Active; IC50 (Plasmodium falciparum [8]): > 10000 nM
CC1(C)N=C(N)N=C(N)N1c1ccc(Cl)cc1 [CHLORCYCLOGUANIL HYDROCHLORIDE] |  |  |  |  | IC50 [9]: 1.5 nM
Nc1nc(N)c2cc(NCc3ccc(CCNC(=O)c4ccc(Cl)cc4F)cc3)ccc2n1 | 68.2% | 62.4% |  | 9100 nM | 
COc1ccc(OC)c(CNc2ccc3nc(N)nc(N)c3c2Cl)c1 |  |  |  |  | IC50 [9]: 0.39 nM
CC(C)C[C@H](NC(=O)[C@@H]1O[C@H]1C(=O)O)C(=O)NCCCCN=C(N)N |  |  |  | 57.2 nM | 
Nc1nc(N)c2cc(NCc3ccc(CCNC(=O)Cc4ccccc4)cc3)ccc2n1 | 92.4% | 65% | 70.1 nM | 7600 nM | IC50 (Plasmodium falciparum [2]): 266 nM
Nc1nc(N)c2cc(NCc3ccc(CCNC(=O)c4ccc(F)cc4)cc3)ccc2n1 | 96.7% | 52.7% | 118 nM | 6700 nM | IC50 (Plasmodium falciparum [2]): 391 nM
CC1(C)N=C(N)N=C(N)N1OCCCOc1cc(Cl)c(Cl)cc1Cl |  |  |  |  | IC50 [9]: 0.57 nM
Nc1nc(N)c2cc(NCc3ccc(CCNC(=O)c4ccc(C(F)(F)F)cc4)cc3)ccc2n1 | 96.4% | 21.5% | 21.3 nM |  | 
Nc1nc(N)c2cc(NCc3ccc(CCNC(=O)c4ccco4)cc3)ccc2n1 | 97.8% | 28.9% | 107 nM |  | 
Nc1nc(N)c2cc(NCc3ccc(CCNC(=O)c4ccc5c(c4)OCCO5)cc3)ccc2n1 | 100% | 34.9% | 80.9 nM |  | 
O=C(CCc1ccc(S(=O)(=O)NCCc2ccccc2)cc1)Nc1ccc2c(c1)OCCO2 |  |  |  |  | IC50 [9]: 35500 nM; IC50 (Falcipain 2 [10]): 54200 nM
Nc1nc(N)c2cc(NCc3ccc(CCNC(=O)C4CCCCC4)cc3)ccc2n1 | 96% | 66.6% | 226 nM | 7700 nM | 
Nc1nc(N)c2cc(NCc3ccc(CCNC(=O)c4cccc(F)c4)cc3)ccc2n1 | 98.5% | 49.8% | 50.6 nM |  | 
Nc1nc(N)c2cc(NCc3ccc(CCNC(=O)c4ccc5ccccc5c4)cc3)ccc2n1 | 100% | 46.4% | 67.9 nM |  | 
Nc1nc(N)c2cc(NCc3ccc(CCNC(=O)c4ccc5c(c4)OCO5)cc3)ccc2n1 | 100% | 59.2% | 26.2 nM | 5100 nM | IC50 (Plasmodium falciparum [2]): 78.6 nM
CCc1nnc(NC(=O)CCc2ccc(S(=O)(=O)Nc3ccc(F)cc3)cc2)s1 | 59.2% | 64.7% | 6300 nM | 7000 nM | Activity (Plasmodium falciparum [11]): 7.9%; Activity (Plasmodium falciparum [12]): 6.2%; IC50 [9]: 6300 nM; IC50 (Falcipain 2 [10]): 7000 nM
Nc1nc(N)c2cc(NCc3ccc(CCNC(=O)c4ccccc4F)cc3)ccc2n1 | 100% | 44.6% | 180 nM |  | 
Nc1nc(N)c2cc(NCc3ccc(CCNC(=O)c4ccncc4)cc3)ccc2n1 | 51.5% | 22.9% |  |  | 
COc1ccc(C(=O)NCCc2ccc(CNc3ccc4nc(N)nc(N)c4c3)cc2)cc1Cl | 51.2% | 37.6% |  |  | 
COc1ccc(C(=O)NCCc2ccc(CNc3ccc4nc(N)nc(N)c4c3)cc2)cc1OC | 100% | 31.3% | 61.1 nM |  | 
Nc1nc(N)c2cc(NCc3ccc(CCNC(=O)CCc4ccccc4)cc3)ccc2n1 | 98.6% | 55.2% | 185 nM | 4900 nM | 
COc1ccc(C(=O)NCCc2ccc(CNc3ccc4nc(N)nc(N)c4c3)cc2)cc1 | 95.1% | 21.2% | 157 nM |  | 
CC(C)(C)C1CCC(C(=O)NCCc2ccc(CNc3ccc4nc(N)nc(N)c4c3)cc2)CC1 (stereo not drawn) | 99.9% | 55.8% | 290 nM | 7400 nM | 
Nc1nc(N)c2cc(NCc3ccc(CCNC(=O)c4cccs4)cc3)ccc2n1 | 97.4% | 67.6% | 84.1 nM | 10000 nM | IC50 (Plasmodium falciparum [1]): 14.2 nM; Activity (Plasmodium berghei): Active; IC50 (Plasmodium falciparum [2]): 53.1 nM; IC50 (Plasmodium falciparum [8]): 1200 nM; IC50 (Plasmodium falciparum [3]): 23.4 nM

— ChEMBL document CHEMBL4177676, “Discovery of new antimalarial agents: Second-generation dual inhibitors against FP-2 and PfDHFR via fragments assembely” (Bioorg Med Chem, 2017)
